According to the array DNA melting data of Ke et al. (doi:10.1101/2024.01.08.574731):

Legend:
[1] = melting temperature; fluorescence melt of hairpins on a sequencing array, two-state fit, raised by 9.35 °C to match UV melts; settings: sodium 0.088 M
In short: (§1)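 Two-state fits, bootstrapped, provided melting temperature and folding enthalpy from Cy3 fluorescence normalised to pre-quench Cy3 and to control constructs. Library hairpins with annealed Cy3 and quencher oligos were imaged on a sequenced MiSeq flow cell in 50 mM Na-HEPES pH 8.0, 25 mM NaCl, at 2.5 °C intervals up to 60 °C. Four replicates were combined with inverse-variance weighting. A 9.35 °C upward shift was applied to fitted temperatures to match UV melts.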

[2] = folding enthalpy; higher = less favourable; fluorescence melt of hairpins on a sequencing array, two-state fit; settings: sodium 0.088 M
In short: as §1

Sequence | Tm [1] | folding enthalpy [2]
GGGGATCGAAAGATACCC (((.(((....))).))) | 62.3 °C | -43.2 kcal/mol
GGGTTCGAAAGAACTCCC ((((((....)))..))) | 46.5 °C | -13.5 kcal/mol
CGCTCGGAAACGAGTGCG ((((((....)))..))) | 44.9 °C | -15.8 kcal/mol
GCTACGCGAAAGCGAAGC (((.(((....))).))) | 57.5 °C | -36.7 kcal/mol
GAGTGCCGAAAGGCTCTC (((.(((....))).))) | 56.4 °C | -25.6 kcal/mol
GATCCTGGCTAGGATC ((((((....)))))) | 57.5 °C | -38.3 kcal/mol
GATCACCGAAGTGATC ((((((....)))))) | 55.8 °C | -38.1 kcal/mol
GATGTAGGAAACTATATC (((.(((....))).))) | 33.1 °C | -28.5 kcal/mol
GGATCTCGAAAGAGTCC (((.(((....)))))) | 49.3 °C | -25.1 kcal/mol
GGGAGCGGAAACGCTTCC ((.((((....)))).)) | 61.4 °C | -33.7 kcal/mol
GCCAGAGAAATCTGGC ((((((....)))))) | 64.3 °C | -31.8 kcal/mol
GCGGGGTCGAAAGACCGC (((..(((....)))))) | 57.7 °C | -12.8 kcal/mol
GCCTGTGGAAACACGGGC (((.(((....))).))) | 61.9 °C | -41 kcal/mol
GTAGCCGAAAGGCGTTAC ((((((....)))..))) | 38.9 °C | -8 kcal/mol
GACATAACGAAAGTTGTC (((..(((....)))))) | 37.4 °C | -25 kcal/mol
GATCGCACGAAAGTGATC (((..(((....)))))) | 36.4 °C | -16.3 kcal/mol
GTACACGAAAGTGAGTAC ((((((....)))..))) | 36.5 °C | -15.6 kcal/mol
GAACACGGAAACGTGTTC (((((((....))))))) | 67.5 °C | -38.1 kcal/mol
GATCACGGCGTGATC ((((((...)))))) | 61.3 °C | -38 kcal/mol
GCTTACGCGAAAGCGAGC (((..(((....)))))) | 43 °C | -12.7 kcal/mol
GATCTGTGTACAGATC ((((((....)))))) | 56 °C | -47.9 kcal/mol
GATCTGTTTCAGATC ((((((...)))))) | 50.5 °C | -34.5 kcal/mol
GCCGGGCGAAAGCTTGGC (((..((....))..))) | 65.3 °C | -24.4 kcal/mol

Sequence | Tm [1] | folding enthalpy [2]
GCCTAAGGAAACTTGGGC (((.(((....))).))) | 48.9 °C | -37 kcal/mol
GCCTTCGGAAACGGAGGC ((((.((....)).)))) | 58.6 °C | -40.4 kcal/mol
TTCACGAAAGTGAA (((((....))))) | 51 °C | -19.2 kcal/mol
GCCTGGCGAAAGCCCGGC (((.(((....))).))) | 59.4 °C | -35.3 kcal/mol
GCACCGCGAAAGCTGAGC ((.(.((....)).).)) | 37.5 °C | -14.4 kcal/mol
GTCTGCGGAAACGTGGAC (((..((....))..))) | 47.5 °C | -32.4 kcal/mol
GAGGAGCGAAAGCTACTC (((.(((....))).))) | 64.8 °C | -31.4 kcal/mol
GGCAGCGGAAACGCTGTC (.(((((....))))).) | 67.2 °C | -17.6 kcal/mol
GGCTCCCGAAAGGGCGCC (((.(((....))).))) | 62.6 °C | -33.6 kcal/mol
GCACACGAAAGTGATGC ((((((....))).))) | 54.5 °C | -33.1 kcal/mol
GATCAGGGGCCTGATC ((((((....)))))) | 53 °C | -33.1 kcal/mol
GCCCGCTCGAAAGAGGGC (((..(((....)))))) | 54.6 °C | -40.6 kcal/mol
GCCATGGGAAACCACGGC (((.(((....))).))) | 47.7 °C | -36.5 kcal/mol
GTCCAGGGAAACCCAGAC (((..((....))..))) | 31.4 °C | -17.4 kcal/mol
GCATCCGGAAACGAATGC ((((.((....)).)))) | 45.5 °C | -44.1 kcal/mol
GATCAGAGTCCTGATC ((((((....)))))) | 47.6 °C | -38.2 kcal/mol
GTAAATGGAAACATTTAC (((((((....))))))) | 51.3 °C | -31.5 kcal/mol
GTTGGGGCGAAAGCCAAC (((..(((....)))))) | 46 °C | -16.5 kcal/mol
GTCTAGCGAAAGCTCGAC (((.(((....))).))) | 50 °C | -28.2 kcal/mol
GCGAAGGGAAACCCTCGC ((((.((....)).)))) | 53.4 °C | -42.3 kcal/mol
GGTTTTGGAAACAGAACC ((((.((....)).)))) | 42.1 °C | -36.7 kcal/mol
GGATTTCGAAAGAATCC (((.(((....)))))) | 41.3 °C | -28.8 kcal/mol
GCAGCCGAAAGGCACTGC ((((((....)))..))) | 45.4 °C | -13.7 kcal/mol

Sequence | Tm [1] | folding enthalpy [2]
GATCTAACCATAGATC ((((((....)))))) | 38.2 °C | -31.7 kcal/mol
GAAAGAGAAATCTTTC ((((((....)))))) | 36.8 °C | -18.2 kcal/mol
GCCAAGCGAAAGCCAGGC (((..((....))..))) | 54.5 °C | -22.2 kcal/mol
GCGACGCGAAAGCTACGC (((..((....))..))) | 52.5 °C | -18.6 kcal/mol
GATCACCAGAGTGATC ((((((....)))))) | 57.2 °C | -40 kcal/mol
GTAGTAGGAAACTACTAC (((((((....))))))) | 53.3 °C | -41.9 kcal/mol
GCCACTGGAAACAACGGC (((..((....))..))) | 27.6 °C | -17.3 kcal/mol
GCATGTCCGAAAGGATGC (((..(((....)))))) | 40.2 °C | -16.4 kcal/mol
GAACCAGGAAACTGGCTC ((.((((....)))).)) | 39.6 °C | -21.8 kcal/mol
GCTATACGAAAGTAAAGC (((.(((....))).))) | 42.8 °C | -28 kcal/mol
GTCCGCGAAAGCGAAGAC ((((((....)))..))) | 45.4 °C | -17.4 kcal/mol
GATCAGTTTACTGATC ((((((....)))))) | 59.6 °C | -49.2 kcal/mol
GATCATAAAAATGATC ((((((....)))))) | 36.8 °C | -27.4 kcal/mol
GCGCTGCGAAAGCCCCGC (((..((....))..))) | 41.5 °C | -22.5 kcal/mol
GAGTCAGGAAACTAACTC ((((.((....)).)))) | 25.4 °C | -12.4 kcal/mol
GATCATTCGTATGATC ((((((....)))))) | 48.1 °C | -33.3 kcal/mol
GTGGTTGGAAACAACTAC ((.((((....)))).)) | 47.8 °C | -24.8 kcal/mol
GTTTAAGGAAACTTGAAC (((.(((....))).))) | 35 °C | -18.5 kcal/mol
GTCCCTCGAAAGAGTGAC (((.(((....))).))) | 45.3 °C | -31.9 kcal/mol
GATTTAGCGAAAGCTATC (((..(((....)))))) | 29.1 °C | -10.5 kcal/mol
GCCGCCGAAAGGCCCGGC ((((((....)))..))) | 48 °C | -17.4 kcal/mol
GATTATGGAAACATGATC (((.(((....))).))) | 35.5 °C | -32.8 kcal/mol
GGTCTTCGAAAGAATACC (((.(((....))).))) | 39.1 °C | -32.9 kcal/mol

Sequence | Tm [1] | folding enthalpy [2]
GCCAGCGAAAGCTTAGGC ((((((....)))..))) | 52 °C | -27.3 kcal/mol
GATCCAACACTGGATC ((((((....)))))) | 48.1 °C | -43 kcal/mol
ACCAAGAAATTGGT (((((....))))) | 37.5 °C | -13.7 kcal/mol
GCGCTACGAAAGTACGC (((.(((....)))))) | 55.3 °C | -32.2 kcal/mol
CGCCTCGGAAACGAGCG (((.(((....)))))) | 54.8 °C | -26.9 kcal/mol
GGCTGTCCGAAAGGAGCC (((..(((....)))))) | 47.4 °C | -25.1 kcal/mol
GCTATCGAAAGATCAGC ((((((....))).))) | 38.2 °C | -20.6 kcal/mol
GAGTGTGGAAACATGCTC (((..((....))..))) | 38.7 °C | -31.2 kcal/mol
GTGAAGCGAAAGCTCAC (((.(((....)))))) | 56 °C | -26.2 kcal/mol
CGAGTTCGGAAACGATCG (((..(((....)))))) | 30.8 °C | -10.2 kcal/mol
GTCCGACGAAAGTCAGAC (((.(((....))).))) | 50 °C | -23.5 kcal/mol
GGATAGGGAAACCTATTC (.(((((....))))).) | 34.9 °C | -29.4 kcal/mol
GATCGAGAATCGATC ((((((...)))))) | 59.5 °C | -39.8 kcal/mol
GTCGGCGAAAGCCGAGAC ((((((....)))..))) | 55.6 °C | -7.78 kcal/mol
GGACGTGGAAACGTGTCC ((((..(....)..)))) | 44.3 °C | -19.9 kcal/mol
GGCAACCGAAAGGTGGCC (((.(((....))).))) | 67.7 °C | -35 kcal/mol
GATCTCGGGGAGATC ((((((...)))))) | 54.3 °C | -30.2 kcal/mol
GATCCTCCTAGGATC ((((((...)))))) | 54 °C | -39.2 kcal/mol
GATCCGGCTTCGGATC ((((((....)))))) | 59.5 °C | -39.8 kcal/mol
GATCACTACCGTGATC ((((((....)))))) | 55.3 °C | -41.2 kcal/mol
GGTGAGGGAAACCCCACC ((((.((....)).)))) | 50.5 °C | -39.2 kcal/mol
GATCCACTCCTGGATC ((((((....)))))) | 50.3 °C | -38.4 kcal/mol
GATATACGAAAGTACATC (((.(((....))).))) | 30.5 °C | -27.2 kcal/mol
